Measurements published in ChEMBL document CHEMBL1151159, “Antineoplastic agents. 380. Isolation and X-ray crystal structure determination of isoaaptamine from the Republic of Singapore Hymeniacidon sp. and conversion to the phosphate prodrug hystatin 1” (2004).
≈ marks a conversion by molar mass, not a printed value. Calls of active or inactive are those of the source. No cut-off for these calls is given here.

What was measured:
P388 = assay: Antineoplastic activity against mouse P388 cells; type: functional; conditions: read-out: ED50 (the source's name)
SK-MEL-5 = assay: Antineoplastic activity against human SK-MEL-5 cells; type: functional; conditions: read-out: ED50 (the source's name)
SF-295 = assay: Antineoplastic activity against human SF295 cells; type: functional; conditions: read-out: ED50 (the source's name)
KM-20L2 = assay: Antineoplastic activity against human KM20L2 cells; type: functional; conditions: read-out: ED50 (the source's name)
NCI-H460 = assay: Antineoplastic activity against human NCI-H460 cells; type: functional; conditions: read-out: ED50 (the source's name)
OVCAR-3 = assay: Antineoplastic activity against human OVCAR-3 cells; type: functional; conditions: read-out: ED50 (the source's name)
A498 = assay: Antineoplastic activity against human A498 cells; type: functional; conditions: read-out: ED50 (the source's name)
Micrococcus luteus [1] = assay: Antimicrobial activity against Micrococcus luteus at 64 ug/ml by broth microdilution susceptibility assay; type: functional, organism-based
Method in brief: (§1)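 Bacteria tested by broth microdilution following the NCCLS standard for aerobically growing bacteria (M7-A4). MIC read as the lowest compound concentration that blocked all visible growth of the organism (optically clear wells).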

Escherichia coli = assay: Antimicrobial activity against Escherichia coli at 64 ug/ml by broth microdilution susceptibility assay; type: functional, organism-based; method in brief: as §1
Enterobacter cloacae = assay: Antimicrobial activity against Enterobacter cloacae at 64 ug/ml by broth microdilution susceptibility assay; type: functional, organism-based; method in brief: as §1
Neisseria gonorrhoeae = assay: Antimicrobial activity against Neisseria gonorrhoeae by broth microdilution susceptibility assay; type: functional; method in brief: as §1
Enterococcus faecalis [2] = assay: Antimicrobial activity against Enterococcus faecalis at 64 ug/ml by broth microdilution susceptibility assay; type: functional, organism-based; method in brief: as §1
Cryptococcus neoformans [3] = assay: Antimicrobial activity against Cryptococcus neoformans at 64 ug/ml by broth microdilution susceptibility assay; type: functional, organism-based
Method in brief: (§2)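 Yeast panel (Candida albicans, Cryptococcus neoformans) tested by broth microdilution following the NCCLS reference method for yeasts (M27-A). MIC taken as the lowest compound concentration giving no visible growth (optically clear).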

Staphylococcus aureus = assay: Antimicrobial activity against Staphylococcus aureus by broth microdilution susceptibility assay; type: functional; method in brief: as §1
Streptococcus pneumoniae = assay: Antimicrobial activity against Streptococcus pneumoniae by broth microdilution susceptibility assay; type: functional; method in brief: as §1
Candida albicans = assay: Antimicrobial activity against Candida albicans at 64 ug/ml by broth microdilution susceptibility assay; type: functional, organism-based; method in brief: as §2
Micrococcus luteus [4] = assay: Antimicrobial activity against Micrococcus luteus by broth microdilution susceptibility assay; type: functional; method in brief: as §1
Cryptococcus neoformans [5] = assay: Antimicrobial activity against Cryptococcus neoformans by broth microdilution susceptibility assay; type: functional; method in brief: as §2
[6] = test system: Stenotrophomonas maltophilia; assay: Antimicrobial activity against Stenotrophomonas maltophilia at 64 ug/ml by broth microdilution susceptibility assay; type: functional, organism-based; method in brief: as §1
Enterococcus faecalis [7] = assay: Antimicrobial activity against Enterococcus faecalis by broth microdilution susceptibility assay; type: functional; method in brief: as §1

| SMILES | EC50 (P388) [µg/mL] | EC50 (SK-MEL-5) [µg/mL] | EC50 (SF-295) [µg/mL] | EC50 (KM-20L2) [µg/mL] | EC50 (NCI-H460) [µg/mL] | EC50 (OVCAR-3) [µg/mL] | EC50 (A498) [µg/mL] | Activity (Micrococcus luteus [1]) | Activity (Escherichia coli) | Activity (Enterobacter cloacae) | MIC (Neisseria gonorrhoeae) [µg/mL] | Activity (Enterococcus faecalis [2]) | Activity (Cryptococcus neoformans [3]) | MIC (Staphylococcus aureus) [µg/mL] | MIC (Streptococcus pneumoniae) [µg/mL] | Activity (Candida albicans) | MIC (Micrococcus luteus [4]) [µg/mL] | MIC (Cryptococcus neoformans [5]) [µg/mL] | Activity [6] | MIC (Enterococcus faecalis [7]) [µg/mL] |
| --- | --- | --- | --- | --- | --- | --- | --- | --- | --- | --- | --- | --- | --- | --- | --- | --- | --- | --- | --- | --- |
| COC1=Cc2ccnc3ccnc(c23)C1(OC)OC | 59 (≈ 228 µM) |  |  |  |  |  |  |  |  |  |  |  |  |  |  |  |  |  |  |  |
| COc1cc2ccnc3c2c(c1OC)NC=C3 [AAPTAMINE] | 3.6 (≈ 15.8 µM) | 4.3 (≈ 18.8 µM) | 4.1 (≈ 18 µM) | 3.6 (≈ 15.8 µM) | 3.2 (≈ 14 µM) | 4.9 (≈ 21.5 µM) | 3.2 (≈ 14 µM) |  |  |  |  |  |  |  |  |  |  |  |  |  |
| COC1=Cc2ccnc3ccnc(c23)C1=O [DEMETHYLOXY-AAPTAMINE] | 0.31 (≈ 1.46 µM) | 1 (≈ 4.71 µM) | 2.8 (≈ 13.2 µM) | 2.1 (≈ 9.9 µM) | 2.3 (≈ 10.8 µM) | 0.39 (≈ 1.84 µM) | 4.2 (≈ 19.8 µM) |  |  |  |  |  |  |  |  |  |  |  |  |  |
| COc1cc2ccnc3c2c(c1OP(=O)([O-])[O-])N(C)C=C3.[Na+].[Na+] [HYSTATIN 1] | 3 |  |  | > 10 | > 10 |  |  | inactive | inactive | inactive | < 0.5 | inactive | inactive | 64 | 16 | inactive |  |  |  |  |
| COc1cc2ccnc3c2c(c1O)N(C)C=C3 [ISOAAPTAMINE] | 0.28 (≈ 1.23 µM) | 1.6 (≈ 7.01 µM) | 2.6 (≈ 11.4 µM) | 2.3 (≈ 10.1 µM) | 2.4 (≈ 10.5 µM) | 1.2 (≈ 5.26 µM) | 2.2 (≈ 9.64 µM) |  | inactive | inactive | < 0.5 |  |  | 16 (≈ 70.1 µM) | 8 (≈ 35 µM) | inactive | 32 (≈ 140 µM) | 64 (≈ 280 µM) | inactive | 32 (≈ 140 µM) |
